Bioassay records (PubChem)
The list is not random: actives were taken first. Their share in the collection is about 1.8%.
Runt-SMMHC FRET: blocks binding of human RUNX1 Runt domain to CBFb-SMMHC | Cerulean-Runt/Venus-CBFb-SMMHC FRET ratio 530/480, 1 h | inhibition, % at 20 µM | Q01196+Q13951 | actives 0.74% (n = 220,000);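 active = mean inhibition across duplicate retests at 20 µM reaching about 50%, limit read from the data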;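 note: 0% = DMSO wells and 100% = wells with excess untagged CBFb-SMMHC; inhibitors lower the FRET ratio by blocking Runt binding to CBFb-SMMHC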
Target sequence (Q01196 whole entry, looked up, the tested form may be a part): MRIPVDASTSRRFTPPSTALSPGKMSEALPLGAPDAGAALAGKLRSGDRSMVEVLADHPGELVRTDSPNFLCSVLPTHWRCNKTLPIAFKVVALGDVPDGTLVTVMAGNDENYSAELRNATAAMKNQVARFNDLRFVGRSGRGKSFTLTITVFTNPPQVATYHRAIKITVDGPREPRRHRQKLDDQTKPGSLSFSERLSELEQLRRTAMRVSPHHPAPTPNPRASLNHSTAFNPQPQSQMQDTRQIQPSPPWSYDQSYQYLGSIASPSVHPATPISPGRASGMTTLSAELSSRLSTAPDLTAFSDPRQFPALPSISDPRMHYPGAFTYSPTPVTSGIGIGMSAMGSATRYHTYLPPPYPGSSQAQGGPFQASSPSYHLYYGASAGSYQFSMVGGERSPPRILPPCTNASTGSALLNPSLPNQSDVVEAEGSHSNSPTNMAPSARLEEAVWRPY
Target sequence (Q13951 whole entry, looked up, the tested form may be a part): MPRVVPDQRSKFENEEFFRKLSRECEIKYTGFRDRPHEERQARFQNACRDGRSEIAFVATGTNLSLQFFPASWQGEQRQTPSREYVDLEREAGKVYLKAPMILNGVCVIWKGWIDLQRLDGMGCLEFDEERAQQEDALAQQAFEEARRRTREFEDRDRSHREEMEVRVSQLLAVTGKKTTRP
Hck Nef HTS: inhibitors of human Hck kinase activated by Nef; P08631; Recombinant Hck-YEEI plus Nef, Z-Lyte FRET kinase assay; inhibition, % at 20 µM; actives 0.68% (n = 220,000); AID 463187;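 active = Hck-Nef kinase inhibition above about 50%, limit read from the data; inactive = inhibition below that limit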;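 note: 0% = DMSO with Hck plus Nef and 100% = Hck alone without Nef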
Runt-CBFb FRET: Runt domain-CBFb interaction inhibition | actives 0.46% (n = 220,000) | Cerulean-Runt/Venus-CBFb FRET ratio 530/480, 1 h | inhibition, % at 20 µM;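 active = inhibition over about 50% at 20 µM in the single-dose screen, limit read from the data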;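 note: 0% = DMSO wells and 100% = excess unlabeled CBFb competitor control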
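Assay system: Cerulean-Runt domain fusion protein, energy donor; Signal: fluorescence energy transfer, 422 nm excitation, 530/480 nm emission; Timing: 1 h compound exposure, room temperature; Control set: unlabeled CBFb; Medium: Tris buffer pH 7.5 with salts and BSA; Compound: single test concentration of 20 µM, 1% DMSO final; Probe or stimulus: Venus-CBFb 100 nM.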
RanGTP-Impb inh: inhibitors of RanGTP-importin-beta interaction, primary screen, biochemical, FRET, CFP-Ran, YFP-importin-beta, homogeneous. AID 2216. cell-free CFP-Ran/YFP-importin-beta FRET ratio. inhibition, % (no concentration beside the values). actives 1.1% (n = 300,000);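 active = more than half of the replicate wells show a fall in the fluorescence ratio signal beyond about 16%, limit read from the data, passing the limit was not always enough; inconclusive = exactly half of the replicate wells pass the set limit; inactive = fewer than half of replicates pass the limit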;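 note: 0% = DMSO wells and 100% = Ran loaded with GDP instead of GTP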
Numbers without * were called inactive; ? = inconclusive; . = no result given.

SMILES	Runt-SMMHC FRET	Hck Nef HTS	Runt-CBFb FRET	RanGTP-Impb inh
Cc1ccccc1Cn1c(=O)n(Cc2ccco2)c(=O)c2ccccc21	9	8	10	1
CN=Cc1nc(-c2ccccc2)oc1O	3	6	2	0
CN1C(=O)c2cccc3c(S(=O)(=O)N(C)C)ccc1c23	.	.	.	19*
CCc1c(C)nc(SCC(=O)N2CCN(c3ccccc3OC)CC2)[nH]c1=O	1	25	-1	2
COc1cc(C2NC(=O)NC(c3ccccc3)=C2C(C)=O)cc(Cl)c1OCC(=O)O (stereo unspecified)	-2	27	-2	-2
Cc1cc(N)c(NC2=CC(=O)CC(C)(C)C2)cc1C	-12	10	0	22*
Cc1[nH][nH]c(=O)c1N=Nc1ccc(F)cc1	.	.	.	7
COC(=O)C1=CN(Cc2ccccc2)C=C(C(=O)OC)C1c1ccc(OC)c(OC)c1	.	.	.	3
CCOC(=O)c1c(N2C(=O)C=CC2=O)sc(C)c1C	62*	-6	47	1
Cc1ccc(Nc2nc3ccccc3nc2-n2nc(C)cc2C)cc1	11	1	4	31*
COc1ccc(/C(O)=C2/C(=O)C(=O)N(CCN(C)C)C2c2ccccn2)cc1OC (stereo unspecified)	-2	2	3	23*
COc1ccc(Br)cc1CN1CCN(C(=O)c2cccc(F)c2)CC1	.	.	.	3
COc1ccc(/C=C2/C(=O)ON=C2c2ccccc2)cc1OC	54	-1	33	?
O=C1CC2(CCCC2)C(=O)N1c1ccc(S(=O)(=O)NCC2CC2)cc1Cl	-5	13	4	1
CN(Cc1ccccc1)C(=O)COC(=O)COc1ccc(C#N)cc1	.	.	.	1
O=C1c2ccccc2C(=O)C1c1ccnc2ccccc12	-82	10	-21	-5
COc1cnc(-c2cccc(C(F)(F)F)c2)[nH]c1=O	-2	10	1	-2
C/C(=N\Nc1nc2ccccc2s1)c1cccs1	2	4	-3	22*
CN(C)C=NC(=O)c1cc(C(=O)c2ccccc2Cl)c[nH]1	-8	-5	0	1
Nc1nc(CSc2nnnn2-c2ccc(F)c(Cl)c2)nc(N2CCOCC2)n1	.	5	.	4
Cc1ccc(C(=O)Nc2cccc(C(=O)N/N=C/c3ccc(F)cc3)c2)cc1	.	.	.	0
Cc1ccc(Oc2nc3ccccn3c(=O)c2/C=C(\C#N)C(=O)NC2CCS(=O)(=O)C2)cc1 (stereo unspecified)	82*	-3	73*	29*
Cc1oc(C)c2c(=O)ccc3c(c12)OC(N)=C(C#N)C3c1ccccc1Cl (stereo unspecified)	32	1	15	28*
CCOC(=O)Cc1csc(NS(=O)(=O)c2ccc(Br)cc2)n1	-2	-16	0	37*
CC(=O)Oc1c(/C=C(\C#N)C(N)=O)[nH]c2ccccc12	20	15	34	16*
SMILES	Runt-SMMHC FRET	Hck Nef HTS	Runt-CBFb FRET	RanGTP-Impb inh
O=C(CCc1ccc(S(=O)(=O)N2CCOCC2)cc1)Nc1nccs1	147	-2	104*	1
CC1(C)c2ssc(=S)c2-c2ccccc2N1C(=O)c1ccco1	-2	5	122*	-6
Cn1c(=O)c(/C=C/c2ccc(F)cc2)nc2ccccc21	38	11	-8	53*
COc1ccc(Oc2cccc(Cl)c2CNC(=O)CCC(=O)O)cc1	0	21	1	3
CCOC(=O)CN1C(=O)S/C(=C\c2ccc(-c3cccc(C(=O)O)c3C)o2)C1=O	.	.	.	8
COc1ccc(CCn2c(N)c(C(=O)NCc3ccco3)c3nc4ccccc4nc32)cc1OC	25	35	8	39*
Cc1ccc(OCC(=O)N/N=C/c2cn(C)c3ccccc23)cc1	-10	11	-2	-1
Cc1ccc(S(=O)(=O)c2cc3c(=O)n4ccccc4nc3n(Cc3ccco3)c2=N)cc1	.	27	19	104*
Cc1cccn2c(=O)c(/C=C(\C#N)C(=O)NC3CCS(=O)(=O)C3)c(N3CC(C)OC(C)C3)nc12 (stereo unspecified)	103*	3	12	?
c1ccc2c(NCCCN3CCOCC3)c3ccccc3nc2c1	92*	18	99*	.
Cc1ccc(C2C3CN(C(C)C)CC=C3C(C#N)=C(N)C2(C#N)C#N)cc1 (stereo unspecified)	63*	.	81*	63*
CCOC(=O)c1ccc[n+](CC(=O)c2ccccc2)c1	-9	-1	-3	25*
CCCN1CCC(NC(=O)Cc2ccc(C)cc2)CC1	.	.	.	11
Nc1ccc(C(=O)Nc2ccco2)cc1	-1	5	-2	37*
CCn1nc(NC(=O)COC)c2cc3cccc(C)c3nc21	.	.	.	44*
COCCCN1C2=C(C(=O)CC(C)(C)C2)C(c2ccc(O)c(OC)c2)C2=C1CC(C)(C)CC2=O	.	.	.	0
Cn1nc(-c2ccc(Cl)cc2)c2cc(C(=O)NCCN3CCOCC3)sc21	-4	2	3	136*
COC(=O)C1=C(C)NC2=C(C(=O)CC(C)(C)C2)C1c1ccccn1 (stereo unspecified)	123*	40	70*	8
NC(=O)COc1ccc2cc(-c3ccccc3)c(=O)oc2c1	.	.	.	6
CCc1ccc2cccc3c2c1N=CN3C	.	.	.	-2
COc1ccccc1CC(=O)Nc1sc2c(c1C(N)=O)CCCC2	.	.	.	-5
Cc1ccc(Oc2nc3c(C)cccn3c(=O)c2/C=C(\C#N)C(N)=O)cc1	64*	10	46	12
O=c1oc2cc(O)ccc2cc1-c1nc2c(s1)CCc1ccccc1-2	83*	-10	4	.
Cc1ccc(S(=O)(=O)c2c(N)n(CCC(C)C)c3nc4ccccc4nc23)cc1	5	22	2	1
CC(=O)CSc1nc(N)c(C#N)c(-c2cccs2)c1C#N	-2	0	0	-1
SMILES	Runt-SMMHC FRET	Hck Nef HTS	Runt-CBFb FRET	RanGTP-Impb inh
CC(=O)Oc1ccc2cc(-c3nc4ccccc4n3C)c(=O)oc2c1	38	25	11	147*
CCCc1nc(SCC(=O)NNC(=O)c2ccc(OC)cc2)c2ccccc2n1	-3	24	-2	5
COc1cc(C2/C(=C(/O)c3ccc(F)cc3)C(=O)C(=O)N2CCCC(=O)O)ccc1O (stereo unspecified)	-13	-5	-2	0
C=CCn1c(=N)c(C(=O)OC)cc2c(=O)n3cccc(C)c3nc21	58*	.	52*	.
O=c1oc2cc(O)ccc2cc1-c1ccccc1	.	.	.	140*
Cc1ccc(NC(=O)C2CCN(c3cnccn3)CC2)cc1C	-6	21	0	-2
Cn1c(-c2cc3ccc(OC(=O)C(C)(C)C)cc3oc2=O)nc2ccccc21	-14	25	12	150*
COc1cc(/C=C2\Oc3cc(O)ccc3C2=O)ccc1O	78*	-33	11	2
CC(=Nc1ccc(C)cc1C)c1sc2ccccc2c1O	-26	14	-17	42*
CCn1c(SCC(=O)Nc2cc(C)on2)nc2sc3c(c2c1=O)CCCC3	-7	53*	1	?
Cc1c(CC(=O)O)c(=O)oc2c(C)c3occ(-c4ccccc4)c3cc12	.	.	.	19*
CC1CCN(C(=O)Cn2c3ccc(F)cc3c3nc4n(c(=O)c32)CCCS4)CC1	.	.	.	0
Cc1ccc(CNC(=O)C2CCC(=O)N(CCc3cccc(F)c3)C2)cc1 (stereo unspecified)	.	.	.	1
